Screening data deposited in PubChem BioAssay by Sanford-Burnham Center for Chemical Genomics.
SENP6 block = inhibitors of human SENP6 protease | Q9GZR1 | Recombinant SENP6 catalytic domain, aminoluciferin luminescence | inhibition, % at 10 µM | 330,000 tested, 1.8% active;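 active = inhibition above about 50% at the single tested dose, limit read from the data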;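 note: plate controls were DMSO wells with enzyme for no effect and DMSO wells lacking enzyme for full effect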
SENP8 block-1 = inhibitors of human SENP8 protease; inhibition, % at 20 µM; recombinant SENP8, Nedd8 substrate fluorescence; 360,000 tested, 0.64% active; Q96LD8; in the data active = inhibition mostly above about 40%, no sharp cut-off; inactive = mostly below about 27%
Target sequence (Q96LD8 whole entry, looked up): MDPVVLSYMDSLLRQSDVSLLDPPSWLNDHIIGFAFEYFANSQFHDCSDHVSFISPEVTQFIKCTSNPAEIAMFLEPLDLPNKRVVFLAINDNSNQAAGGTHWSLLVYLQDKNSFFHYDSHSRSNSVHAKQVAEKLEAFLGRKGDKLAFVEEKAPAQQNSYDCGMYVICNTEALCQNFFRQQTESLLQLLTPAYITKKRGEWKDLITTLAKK
Apaf-1 inh = inhibitors of human Apaf-1 apoptosome; O14727; inhibition, % at 20 µM; 330,000 tested, 0.71% active; AID 489030; reconstituted apoptosome caspase-3 activity, DEVD-Rh110 fluorescence; active = inhibition of at least 40% at 20 µM;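 note: plate controls were DMSO wells for no effect and DEVD-CHO caspase inhibitor wells for full effect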
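System – cell-free apoptosome with Apaf-1, procaspase-3 and caspase-9 · Buffer or medium – pH 7.5 Hepes buffer with CHAPS, BSA, DTT · Also added – cytochrome c with DEVD-Rh110 · Times – 30 min compound preincubation, 50 min activation, room temperature · Technique – Rh110 fluorescence intensity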
UBC13 polyUb = blocks human UBC13 polyubiquitin chain formation. TR-FRET. inhibition, % at 20 µM. P61088. 330,000 tested, 0.47% active; in the data active = inhibition above about 45%, passing the limit was not always enough
SENP8 block-2 = inhibitors of human SENP8 protease. Q96LD8. purified SENP8, Z-RLRGG-aminoluciferin cleavage, luminescence. inhibition, % at 10 µM. 330,000 tested, 1.2% active; in the data active = inhibition above about 50%
SENP7 inh = blocks the human protease SENP7; Q9BQF6; recombinant SENP7, Z-RLRGG-aminoluciferin luminescence, 40 min; inhibition, % at 5 µM; 330,000 tested, 1.5% active; AID 434973;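 active = inhibition above about 50% at the single test dose, limit read from the data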;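 note: plate controls were DMSO with enzyme for no effect and no enzyme buffer wells for full effect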
SENP8 conf = confirmation of human SENP8 protease inhibitors | shares compounds with SENP7 inh | Recombinant SENP8, Z-RLRGG-aminoluciferin luminescence, 60 min | inhibition, % at 12.5 µM | 6,200 tested, 40% active | AID 488912;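 active = mean inhibition across replicates above about 50%, limit read from the data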
SENP6 confirm = confirmation of human SENP6 protease inhibitors. AID 488915. inhibition, % at 12.5 µM. 6,200 tested, 58% active. recombinant SENP6, Z-RLRGG-aminoluciferin luminescence. shares compounds with SENP7 inh
SENP7 conf = confirmation of human SENP7 protease inhibitors. shares compounds with SENP7 inh. recombinant SENP7, Z-RLRGG-aminoluciferin luminescence, 40 min. inhibition, % at 12.5 µM. 6,200 tested, 69% active
Casp3 SENP sel = caspase-3 inhibition (SENP selectivity assay) | shares compounds with SENP7 inh | 6,200 tested, 60% active | inhibition, % at 12.5 µM | purified caspase-3, Z-DEVD-aminoluciferin luminescence, 60 min;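 active = mean inhibition above about 50%, limit read from the data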;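 note: plate controls were enzyme with DMSO for no effect and wells without caspase-3 for full effect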
Target sequence (P42574 28-227 limits assumed): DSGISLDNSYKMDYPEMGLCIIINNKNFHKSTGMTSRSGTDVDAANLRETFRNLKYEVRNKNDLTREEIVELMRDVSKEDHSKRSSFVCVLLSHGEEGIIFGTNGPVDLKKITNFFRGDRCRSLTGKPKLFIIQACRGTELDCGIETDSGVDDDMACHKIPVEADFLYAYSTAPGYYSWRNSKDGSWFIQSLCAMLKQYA
SENP luc ctr = luminescence interference (SENP counter-screen); Pre-incubated SENP8/Z-RLRGG-aminoluciferin, luciferase luminescence interference; 6,200 tested, 39% active; inhibition, % at 12.5 µM; shares compounds with SENP7 inh;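 active = mean inhibition above about 50% when retested at one dose, limit read from the data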;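 note: plate controls were DMSO wells with completed reaction for no effect and substrate without enzyme for full effect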
An asterisk follows results filed as active; i = inactive; · = no result given. Only some compounds are listed: those with a hit (about 3% of all), similar ones and a draw of the others.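 Rule for the calls, unless noted: active = mean inhibition above about 50% in the one-dose retest (limit read from the data); inactive = the rest.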

SMILES	SENP6 block	SENP8 block-1	Apaf-1 inh	UBC13 polyUb	SENP8 block-2	SENP7 inh	SENP8 conf	SENP6 confirm	SENP7 conf	Casp3 SENP sel	SENP luc ctr
CCCCN(CCCC)c1ncnc2nc[nH]c12	7	13	-1	29	-2	3	·	·	·	·	·
COc1cc(SC)ccc1C(=O)Nc1ccc2c(c1)OCCO2	79*	3	6	-4	63*	81*	80*	81*	95*	75*	64*
Brc1cccc(-c2nnc(-c3ccccc3)o2)c1	87*	15	9	4	70*	79*	49	71*	93*	59*	17
COc1cc(C#Cc2ccc3cc(CCO)oc(=O)c3c2)cc(OC)c1	84*	i	10	27	80*	85*	81*	83*	95*	61*	65*
Cc1cccc(NC(=O)Nc2ccc(S(=O)(=O)Nc3onc(C)c3C)cc2)c1	77*	17	-5	0	83*	49	88*	85*	94*	87*	52*
COc1ccc(-c2cc(C(=O)N3CCOCC3)no2)cc1	51*	9	5	3	42	55*	54*	52*	83*	79*	53*
O=C(Nc1ccc(C(=O)Oc2ccccc2)c(O)c1)c1ccco1	91*	-24	-8	17	73*	82*	80*	81*	96*	66*	32
N/C(=N\OC(=O)c1ccc(Br)cc1)c1ccncc1	58*	14	4	-10	26	62*	35	40	71*	68*	49
CCCS(=O)(=O)c1cnc(C2COc3ccccc3O2)nc1N (stereo not given)	93*	13	-2	4	87*	94*	82*	92*	100*	96*	17
COC(C[C@H]1O[C@H]1C(=O)[C@H](C)OCc1ccccc1)OC	-30	4	-4	-3	-9	-6	·	·	·	·	·
COc1ccc(C(=O)Nc2ccc3ccccc3c2)cc1	88*	6	0	-2	86*	96*	5	84*	100*	80*	32
C/C(=N\NC(=O)COc1ccc2ccccc2c1)c1cccs1	-11	-1	15	6	-7	-9	·	·	·	·	·
Cc1cc(C)c2nc(NNC(=O)c3ccc(S(=O)(=O)N4CCc5ccccc5C4)cc3)sc2c1	4	-2	-6	-62	5	4	·	·	·	·	·
O=C(Nc1ccc2ccccc2c1)c1ccccc1Cl	·	14	·	·	·	·	·	·	·	·	·
O=C(Oc1ccc(Cl)cc1)c1ccc(COC(=O)c2cnccn2)cc1	18	15	19	9	-3	9	·	·	·	·	·
O=Cc1ccc(OC(=O)/C=C/c2ccccc2)cc1	-36	15	9	-2	-36	-17	·	·	·	·	·
O=C(CC(=O)Nc1ccccc1[N+](=O)[O-])Nc1ccccc1[N+](=O)[O-]	-3	18	15	5	-3	9	·	·	·	·	·
Cc1cccc(C)c1NC(=O)C1(C)CN(S(C)(=O)=O)CC(=O)N1C1CC1 (stereo not given)	·	20	·	·	·	·	·	·	·	·	·
O=C(CSc1ccc(-c2ccccn2)nn1)c1ccccc1	9	33	1	-23	-10	-9	·	·	·	·	·
O=C(CSC(=S)N1CCCCC1)c1ccccc1	74*	14	5	5	63*	74*	-5	63*	90*	73*	67*
CCCCCCCCN1C(=O)[C@H](CC(=O)N2CCN(C(=O)c3ccco3)CC2)C[C@@]2(C(=O)OC)CC(C)(C)CC=C12	·	22	·	·	·	·	·	·	·	·	·
CCOc1ccc(N/C=C/C(=O)c2ccc(OC)cc2)c([N+](=O)[O-])c1	-13	26	-8	-40	-9	-5	·	·	·	·	·
